Laboratory results reported in ChEMBL document CHEMBL1221325, “Synthesis and ribonuclease A inhibition activity of resorcinol and phloroglucinol derivatives of catechin and epicatechin: Importance of hydroxyl groups” (Bioorg Med Chem, 2010).
Active and inactive are the calls of the source. The rule behind the calls is not given here.

Experiments:
[1] = organism: Gallus gallus; experiment: Antiangiogenic activity against angiogenin-induced angiogenesis in chicken eggs at 150 uM for 10 days measured after 48 hrs by CAM assay; format: functional; conditions: Egg
Method in brief: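 Chick embryo chorioallantoic membrane exposed through a small hole drilled in the shell on day 2. 10 µl aliquots of angiogenin, alone or mixed with compound, dried on transparent discs, which were inverted onto the CAM on day 10. Response read after 48 h as density of blood vessel formation against a control set.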

[2] = target: Ribonuclease pancreatic (Bos taurus) (UniProt P61823); experiment: Binding affinity to RNase A by fluorescence quenching
Sequence of Ribonuclease pancreatic (Bos taurus) (P61823 whole entry, looked up): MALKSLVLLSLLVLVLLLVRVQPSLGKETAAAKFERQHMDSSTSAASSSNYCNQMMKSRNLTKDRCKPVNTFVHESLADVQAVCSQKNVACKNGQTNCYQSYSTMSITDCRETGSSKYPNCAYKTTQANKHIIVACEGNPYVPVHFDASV

[3] = target: Ribonuclease pancreatic (Bos taurus) (UniProt P61823); experiment: Inhibition of RNase A-mediated degradation of yeast tRNA assessed as residual tRNA band by agarose gel electrophoresis relative to control

Row | SMILES | Activity [1] | Kb [2] [×10⁴ /M] | Ratio [3]
1 | Oc1cc(O)c([C@H]2c3c(O)cc(O)cc3O[C@H](c3ccc(O)c(O)c3)[C@@H]2O)c(O)c1 | Active | 6.76 | 0.704
2 | Oc1cc(O)c([C@@H]2c3c(O)cc(O)cc3O[C@H](c3ccc(O)c(O)c3)[C@@H]2O)c(O)c1 | – | 3.14 | 0.699
3 | Nc1ccn([C@@H]2O[C@H](CO)[C@@H](OP(=O)(O)O)[C@H]2O)c(=O)n1 | – | – | 0.71
4 | Oc1cc(O)c2c(c1)O[C@H](c1ccc(O)c(O)c1)[C@H](O)C2 | – | – | 0.295
5 | Oc1ccc([C@H]2c3c(O)cc(O)cc3O[C@H](c3ccc(O)c(O)c3)[C@@H]2O)c(O)c1 | Active | 2.42 | 0.659
6 | Oc1ccc([C@@H]2c3c(O)cc(O)cc3O[C@H](c3ccc(O)c(O)c3)[C@H]2O)c(O)c1 | – | 1.37 | 0.612
7 | Oc1cc(O)c2c(c1)OC(c1ccc(O)c(O)c1)C(O)C2 (stereo not drawn) | – | – | 0.331
